Measurements reported in ChEMBL document CHEMBL1132176, “Novel A,B,E-ring-modified camptothecins displaying high lipophilicity and markedly improved human blood stabilities” (J Med Chem, 1999).

Legend:
[1] = Stability parameter for the compound at a concentration of 1 uM in whole human blood after 3h; assay type: ADME; details: read-out: Lactone
How it was run: (§1)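 Lactone-to-carboxylate hydrolysis followed by HPLC; drug at 1 μM incubated at 37 °C for 3 h in human whole blood, plasma, or PBS (pH 7.4) with or without physiologically relevant levels of HSA or albumin-free RBCs ((5 ± 1) × 10^6 cell/μL). Plasma continuously aerated with blood gas to hold pH 7.5 ± 0.1. Blood kept at 5 °C before start. Value is % lactone remaining.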

[2] = Stability parameter for the compound in mouse blood after 3h; assay type: ADME; details: read-out: Lactone
How it was run: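 Drug was incubated in mouse blood at pH 7.4 and 37 °C for 3 h. Blood was kept at 5 °C after drawing and before the start. The percent lactone remaining was measured by HPLC.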

[3] = Equilibrium association (binding) constant interacting with Unilamellar Vesicles of negatively charged DMPG in PBS buffer at pH 7.4 and 37 C; assay type: ADME
How it was run: (§2)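 Fluorescence anisotropy titration of 1 μM drug (lactone form) with small unilamellar vesicles, in PBS at pH 7.4 and 37 °C. Anisotropy was read about 1 min after adding drug at each lipid concentration to limit lactone hydrolysis. Adsorption isotherms were constructed, and K was taken from the slopes of double-reciprocal plots, with 10% uncertainty.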

[4] = Stability parameter for the compound at a concentration of 1 uM in plasma after 3h; assay type: ADME, cell-free; details: read-out: Lactone; how it was run: as §1
[5] = Equilibrium association (binding) constant interacting with Unilamellar Vesicles of electroneutral DMPC in PBSbuffer at pH 7.4 and 37 C; assay type: ADME; how it was run: as §2
[6] = Stability parameter for the compound at a concentration of 1 uM in phosphate-buffered saline(PBS, pH 7.4) after 3h; assay type: physicochemical; details: read-out: Lactone; how it was run: as §1
[7] = Stability parameter for the compound in human blood after 3h; assay type: ADME; details: read-out: Lactone
[8] = Stability parameter for the compound at a concentration of 1 uM in red blood cells(RBC) after 3h; assay type: ADME, cell-based; details: read-out: Lactone; how it was run: as §1
[9] = Stability parameter for the compound at a concentration of 1 uM in human serum albumin(HSA) after 3h; assay type: ADME; details: read-out: Lactone; how it was run: as §1

SMILES	remaining at 3 h, 1 µM [1] [%]	remaining at 3 h [2] [%]	K DMPG [3] [M⁻¹]	remaining at 3 h, 1 µM [4] [%]	K DMPC [5] [M⁻¹]	remaining at 3 h, 1 µM [6] [%]	remaining at 3 h [7] [%]	remaining at 3 h, 1 µM [8] [%]	remaining at 3 h, 1 µM [9] [%]
CCC1(O)CC(=O)OCc2c1cc1n(c2=O)Cc2c-1nc1ccccc1c2[Si](C)(C)C(C)(C)C (stereo unspecified)	86.6	80	19000	85	14000	84.9	87	92	88.1
CCC1(O)CC(=O)OCc2c1cc1n(c2=O)Cc2c-1nc1ccc(O)cc1c2[Si](C)(C)C(C)(C)C (stereo unspecified)	84.9	70	4000	61.5	8000	83.1	85	88.5	82.9
CCC1(O)CC(=O)OCc2c1cc1n(c2=O)Cc2c-1nc1ccc(N)cc1c2[Si](C)(C)C(C)(C)C (stereo unspecified)	85.2	61	9000	71.1	9000	83.7	85	85.5	86.8
CCC(O)(CC(=O)O)c1cc2n(c(=O)c1CO)Cc1c-2nc2ccc(N)cc2c1[Si](C)(C)C(C)(C)C (stereo unspecified)			80		800				
CCC(O)(CC(=O)O)c1cc2n(c(=O)c1CO)Cc1c-2nc2ccc(O)cc2c1[Si](C)(C)C(C)(C)C (stereo unspecified)			100		700				
CCC1(O)CC(=O)OCc2c1cc1n(c2=O)Cc2c-1nc1ccc(N)cc1c2[Si](C)(C)C (stereo unspecified)	56.4	72	800	40.3	1400	82.8	56	84.8	81.4
CC[C@@]1(O)C(=O)OCc2c1cc1n(c2=O)Cc2cc3ccccc3nc2-1 [CAMPTOTHECIN]		20	100		100		7		
CC[C@@]1(O)C(=O)OCc2c1cc1n(c2=O)Cc2cc3c(CN(C)C)c(O)ccc3nc2-1 [TOPOTECAN]			50		10				
